Source: ChEMBL document CHEMBL4190362, “Synthesis, biological evaluation and quantitative structure-active relationships of 1,3-thiazolidin-4-one derivatives. A promising chemical scaffold endowed with high antifungal potency and low cytotoxicity” (Eur J Med Chem, 2017)

Assays:
[Candida] sake = Antifungal activity against Candida sake clinical isolates assessed as inhibition of microbial growth incubated for 24 hrs by broth microdilution method; type: functional; settings: Fermentozyma sake
Procedure, shortened: (§1)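 Twenty-two clinical Candida isolates (8 C. albicans, 4 C. glabrata, 3 C. tropicalis, 3 C. krusei, 2 C. parapsilosis, 2 C. sake) were identified by colony morphology and biochemistry and subcultured at 35 °C for purity. Compounds were dissolved in DMSO and tested by broth microdilution in Sabouraud dextrose broth per NCCLS/CLSI/EUCAST guidance. Values are geometric mean MIC per species (µg/mL).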

Candida albicans = experiment: Antifungal activity against Candida albicans clinical isolates assessed as inhibition of microbial growth incubated for 24 hrs by broth microdilution method; type: functional; procedure, shortened: as §1
Nakaseomyces glabratus = experiment: Antifungal activity against Candida glabrata clinical isolates assessed as inhibition of microbial growth incubated for 24 hrs by broth microdilution method; type: functional; procedure, shortened: as §1
Candida parapsilosis = experiment: Antifungal activity against Candida parapsilosis clinical isolates assessed as inhibition of microbial growth incubated for 24 hrs by broth microdilution method; type: functional; settings: Lodderomyces parapsilosis; procedure, shortened: as §1
Candida tropicalis = experiment: Antifungal activity against Candida tropicalis clinical isolates assessed as inhibition of microbial growth incubated for 24 hrs by broth microdilution method; type: functional; procedure, shortened: as §1
Proteus mirabilis = experiment: Antibacterial activity against Proteus mirabilis assessed as inhibition of microbial growth incubated for 18 to 22 hrs by broth microdilution method; type: functional
Procedure, shortened: (§2)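 Broth microdilution in Mueller-Hinton II broth following NCCLS recommendations; compounds dissolved in DMSO.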

Klebsiella oxytoca = experiment: Antibacterial activity against Klebsiella oxytoca assessed as inhibition of microbial growth incubated for 18 to 22 hrs by broth microdilution method; type: functional; procedure, shortened: as §2
Pichia kudriavzevii = experiment: Antifungal activity against Candida krusei clinical isolates assessed as inhibition of microbial growth incubated for 24 hrs by broth microdilution method; type: functional; procedure, shortened: as §1
Enterobacter = experiment: Antibacterial activity against Enterobacter spp. assessed as inhibition of microbial growth incubated for 18 to 22 hrs by broth microdilution method; type: functional; procedure, shortened: as §2
Escherichia coli = experiment: Antibacterial activity against Escherichia coli assessed as inhibition of microbial growth incubated for 18 to 22 hrs by broth microdilution method; type: functional; procedure, shortened: as §2
Staphylococcus warneri = experiment: Antibacterial activity against Staphylococcus warneri assessed as inhibition of microbial growth incubated for 18 to 22 hrs by broth microdilution method; type: functional; procedure, shortened: as §2
Enterococcus faecalis = experiment: Antibacterial activity against Streptococcus faecalis assessed as inhibition of microbial growth incubated for 18 to 22 hrs by broth microdilution method; type: functional; procedure, shortened: as §2
[1] = system: Streptococcus alpha-hemolyticus (Streptococcus sp.); experiment: Antibacterial activity against Streptococcus Streptococcus alpha hemolyticus assessed as inhibition of microbial growth incubated for 18 to 22 hrs by broth microdilution method
Staphylococcus aureus = experiment: Antibacterial activity against Staphylococcus aureus assessed as inhibition of microbial growth incubated for 18 to 22 hrs by broth microdilution method; type: functional; procedure, shortened: as §2

| Compound | MIC ([Candida] sake) | MIC (Candida albicans) | MIC (Nakaseomyces glabratus) | MIC (Candida parapsilosis) | MIC (Candida tropicalis) | MIC (Proteus mirabilis) | MIC (Klebsiella oxytoca) | MIC (Pichia kudriavzevii) | MIC (Enterobacter) | MIC (Escherichia coli) | MIC (Staphylococcus warneri) | MIC (Enterococcus faecalis) | MIC (Staphylococcus aureus) | MIC [1] |
| --- | --- | --- | --- | --- | --- | --- | --- | --- | --- | --- | --- | --- | --- | --- |
| CC/C(C)=N\N=C1/NC(=O)CS1 | 2 µg/mL | 8 µg/mL | 2 µg/mL | 2 µg/mL | 2 µg/mL | ≥ 256 µg/mL | ≥ 256 µg/mL | 2 µg/mL | ≥ 256 µg/mL | ≥ 256 µg/mL | ≥ 256 µg/mL | ≥ 256 µg/mL | ≥ 256 µg/mL | ≥ 256 µg/mL |
| CC(C)=C/C(C)=N\N=C1/NC(=O)CS1 | 4 µg/mL | 2 µg/mL | 2 µg/mL | 2 µg/mL | 8 µg/mL | ≥ 256 µg/mL | ≥ 256 µg/mL | 2 µg/mL | ≥ 256 µg/mL | ≥ 256 µg/mL | ≥ 256 µg/mL | ≥ 256 µg/mL | ≥ 256 µg/mL | ≥ 256 µg/mL |
| C/C(=N/N=C1/SCC(=O)N1Cc1ccccc1)c1cccc2ccccc12 | 4 µg/mL | 4 µg/mL | 4 µg/mL | 16 µg/mL | 32 µg/mL | ≥ 256 µg/mL | ≥ 256 µg/mL | 16 µg/mL | ≥ 256 µg/mL | ≥ 256 µg/mL | ≥ 256 µg/mL | ≥ 256 µg/mL | ≥ 256 µg/mL | – |
| C/C(=N/N=C1/SCC(=O)N1Cc1ccccc1)c1ccc2ccccc2c1 | 16 µg/mL | 8 µg/mL | 16 µg/mL | 16 µg/mL | 256 µg/mL | ≥ 256 µg/mL | ≥ 256 µg/mL | 16 µg/mL | ≥ 256 µg/mL | ≥ 256 µg/mL | ≥ 256 µg/mL | ≥ 256 µg/mL | ≥ 256 µg/mL | – |
| C/C(=N/N=C1/SCC(=O)N1Cc1ccccc1)c1ccc(/C(C)=N\N=C2\SCC(=O)N2Cc2ccccc2)cc1 | 8 µg/mL | 8 µg/mL | 2 µg/mL | 32 µg/mL | 32 µg/mL | ≥ 256 µg/mL | ≥ 256 µg/mL | 8 µg/mL | ≥ 256 µg/mL | ≥ 256 µg/mL | ≥ 256 µg/mL | ≥ 256 µg/mL | ≥ 256 µg/mL | – |
| C/C(=N/N=C1/SCC(=O)N1Cc1ccccc1)c1ccc2ccc3ccccc3c2c1 | 8 µg/mL | 2 µg/mL | 2 µg/mL | 2 µg/mL | 2 µg/mL | ≥ 256 µg/mL | ≥ 256 µg/mL | 4 µg/mL | ≥ 256 µg/mL | ≥ 256 µg/mL | ≥ 256 µg/mL | ≥ 256 µg/mL | ≥ 256 µg/mL | – |
| C/C(=N/N=C1/SCC(=O)N1Cc1ccccc1)c1ccc2c(c1)OCCO2 | 8 µg/mL | 2 µg/mL | 8 µg/mL | 2 µg/mL | 2 µg/mL | ≥ 256 µg/mL | ≥ 256 µg/mL | 4 µg/mL | ≥ 256 µg/mL | ≥ 256 µg/mL | ≥ 256 µg/mL | ≥ 256 µg/mL | ≥ 256 µg/mL | – |
| C/C(=N/N=C1/SCC(=O)N1Cc1ccccc1)c1cc2ccccc2oc1=O | 128 µg/mL | 256 µg/mL | 32 µg/mL | 128 µg/mL | 256 µg/mL | ≥ 256 µg/mL | ≥ 256 µg/mL | 128 µg/mL | ≥ 256 µg/mL | ≥ 256 µg/mL | ≥ 256 µg/mL | ≥ 256 µg/mL | ≥ 256 µg/mL | – |
| CC(C)(O/N=C(\C(=O)N[C@@H]1C(=O)N2C(C(=O)[O-])=C(C[n+]3ccccc3)CS[C@H]12)c1csc(N)n1)C(=O)O [CEFTAZIDIME] | – | – | – | – | – | 8 µg/mL | 8 µg/mL | – | 8 µg/mL | 8 µg/mL | 8 µg/mL | 8 µg/mL | 8 µg/mL | 8 µg/mL |

The next lines start with results.

| MIC ([Candida] sake) | MIC (Candida albicans) | MIC (Nakaseomyces glabratus) | MIC (Candida parapsilosis) | MIC (Candida tropicalis) | MIC (Proteus mirabilis) | MIC (Klebsiella oxytoca) | MIC (Pichia kudriavzevii) | MIC (Enterobacter) | MIC (Escherichia coli) | MIC (Staphylococcus warneri) | MIC (Enterococcus faecalis) | MIC (Staphylococcus aureus) | Compound | MIC [1] |
| --- | --- | --- | --- | --- | --- | --- | --- | --- | --- | --- | --- | --- | --- | --- |
| 256 µg/mL | 256 µg/mL | 256 µg/mL | 256 µg/mL | 256 µg/mL | ≥ 256 µg/mL | ≥ 256 µg/mL | 256 µg/mL | ≥ 256 µg/mL | ≥ 256 µg/mL | ≥ 256 µg/mL | ≥ 256 µg/mL | ≥ 256 µg/mL | O=C1CS/C(=N/N=C\c2ccncc2)N1Cc1ccccc1 | – |
| 8 µg/mL | 8 µg/mL | 2 µg/mL | 32 µg/mL | 32 µg/mL | ≥ 256 µg/mL | ≥ 256 µg/mL | 8 µg/mL | ≥ 256 µg/mL | ≥ 256 µg/mL | ≥ 256 µg/mL | ≥ 256 µg/mL | ≥ 256 µg/mL | CC(=O)c1ccc(/C(C)=N\N=C2\SCC(=O)N2Cc2ccccc2)cc1 | – |
| 16 µg/mL | 256 µg/mL | 16 µg/mL | 16 µg/mL | 256 µg/mL | ≥ 256 µg/mL | ≥ 256 µg/mL | 2 µg/mL | ≥ 256 µg/mL | ≥ 256 µg/mL | ≥ 256 µg/mL | ≥ 256 µg/mL | ≥ 256 µg/mL | O=C1CS/C(=N/N=C\c2c[nH]c3ccccc23)N1Cc1ccccc1 | – |
| 8 µg/mL | 8 µg/mL | 8 µg/mL | 8 µg/mL | 8 µg/mL | ≥ 256 µg/mL | ≥ 256 µg/mL | 8 µg/mL | ≥ 256 µg/mL | ≥ 256 µg/mL | ≥ 256 µg/mL | ≥ 256 µg/mL | ≥ 256 µg/mL | O=C1CS/C(=N/N=C\c2ccc3c(c2)OCO3)N1Cc1ccccc1 | – |
| 16 µg/mL | 8 µg/mL | 8 µg/mL | 16 µg/mL | 16 µg/mL | ≥ 256 µg/mL | ≥ 256 µg/mL | 16 µg/mL | ≥ 256 µg/mL | ≥ 256 µg/mL | ≥ 256 µg/mL | ≥ 256 µg/mL | ≥ 256 µg/mL | O=C1CS/C(=N/N=C\c2cccc3ccccc23)N1Cc1ccccc1 | – |
| 32 µg/mL | 8 µg/mL | 16 µg/mL | 32 µg/mL | 32 µg/mL | ≥ 256 µg/mL | ≥ 256 µg/mL | 2 µg/mL | ≥ 256 µg/mL | ≥ 256 µg/mL | ≥ 256 µg/mL | ≥ 256 µg/mL | ≥ 256 µg/mL | C/C(=N/N=C1/SCC(=O)N1Cc1ccccc1)c1ccncc1 | – |
| 8 µg/mL | 8 µg/mL | 4 µg/mL | 32 µg/mL | 16 µg/mL | ≥ 256 µg/mL | ≥ 256 µg/mL | 4 µg/mL | ≥ 256 µg/mL | ≥ 256 µg/mL | ≥ 256 µg/mL | ≥ 256 µg/mL | ≥ 256 µg/mL | C/C(=N/N=C1/SCC(=O)N1Cc1ccccc1)c1c[nH]c2ccccc12 | – |
| 4 µg/mL | 4 µg/mL | 4 µg/mL | 32 µg/mL | 32 µg/mL | ≥ 256 µg/mL | ≥ 256 µg/mL | 16 µg/mL | ≥ 256 µg/mL | ≥ 256 µg/mL | ≥ 256 µg/mL | ≥ 256 µg/mL | ≥ 256 µg/mL | C/C(=N\N=C1\SCC(=O)N1Cc1ccccc1)c1cc2ccccc2o1 | – |
| 256 µg/mL | 256 µg/mL | 256 µg/mL | 256 µg/mL | 256 µg/mL | ≥ 256 µg/mL | ≥ 256 µg/mL | 256 µg/mL | ≥ 256 µg/mL | ≥ 256 µg/mL | ≥ 256 µg/mL | ≥ 256 µg/mL | ≥ 256 µg/mL | O=C1CS/C(=N/N=C\c2cccnc2)N1Cc1ccccc1 | – |
| 256 µg/mL | 256 µg/mL | 16 µg/mL | 256 µg/mL | 28 µg/mL | ≥ 256 µg/mL | ≥ 256 µg/mL | 256 µg/mL | ≥ 256 µg/mL | ≥ 256 µg/mL | ≥ 256 µg/mL | ≥ 256 µg/mL | ≥ 256 µg/mL | C/C(=N/N=C1/SCC(=O)N1Cc1ccccc1)c1ccccn1 | – |
